Measurements taken from the M2OR odorant receptor database.
Where a chain is given by its changes, count along the chain named.

Tests used:
Conditions in all cases: stereoisomer not certain
OR52I1 (Homo sapiens) = target: T1, OR52I1 (Homo sapiens) (UniProt Q8NGK6)
T1 sequence (whole entry): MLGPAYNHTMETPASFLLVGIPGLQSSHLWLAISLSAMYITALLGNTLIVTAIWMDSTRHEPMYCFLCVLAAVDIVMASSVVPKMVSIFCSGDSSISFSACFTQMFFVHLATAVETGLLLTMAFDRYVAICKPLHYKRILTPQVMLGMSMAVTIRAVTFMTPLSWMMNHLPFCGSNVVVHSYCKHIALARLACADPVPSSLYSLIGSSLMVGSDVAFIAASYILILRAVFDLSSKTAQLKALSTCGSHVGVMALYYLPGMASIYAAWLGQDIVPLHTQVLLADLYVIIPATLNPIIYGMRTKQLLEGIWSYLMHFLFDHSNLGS
In short: (§1)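 Assay methods differ from source to source, frequently being transient luciferase assays in mammalian cell lines. For each receptor–molecule pair, the label responsive (active) applies when the original authors judged the measured signal statistically different from baseline, and non-responsive (inactive) applies otherwise.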

OR52I2 (Homo sapiens) = target: T2, OR52I2 (Homo sapiens) (UniProt Q8NH67)
T2 sequence (whole entry): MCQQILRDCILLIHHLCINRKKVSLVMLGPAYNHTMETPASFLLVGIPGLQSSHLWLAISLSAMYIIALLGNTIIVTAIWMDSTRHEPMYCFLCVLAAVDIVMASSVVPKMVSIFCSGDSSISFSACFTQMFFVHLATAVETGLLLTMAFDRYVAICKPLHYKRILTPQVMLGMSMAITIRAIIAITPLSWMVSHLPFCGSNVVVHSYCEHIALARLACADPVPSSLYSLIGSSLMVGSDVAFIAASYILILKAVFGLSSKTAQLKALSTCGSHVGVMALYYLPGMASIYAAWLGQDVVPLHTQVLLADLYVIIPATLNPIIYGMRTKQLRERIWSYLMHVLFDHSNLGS
In short: as §1

OR52J3 (Homo sapiens) = OR52J3 (Homo sapiens) (UniProt Q8NH60)
OR52J3 (Homo sapiens), sequence (Q8NH60 whole entry): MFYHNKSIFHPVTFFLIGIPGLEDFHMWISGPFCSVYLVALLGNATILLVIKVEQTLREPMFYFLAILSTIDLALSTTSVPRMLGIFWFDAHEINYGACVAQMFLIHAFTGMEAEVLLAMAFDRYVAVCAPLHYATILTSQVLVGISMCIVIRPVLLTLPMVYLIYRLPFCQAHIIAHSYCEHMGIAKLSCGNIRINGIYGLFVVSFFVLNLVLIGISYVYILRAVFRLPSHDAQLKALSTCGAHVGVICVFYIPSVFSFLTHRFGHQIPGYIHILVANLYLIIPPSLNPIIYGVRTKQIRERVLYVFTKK
In short: as §1

OR52K1 (Homo sapiens) = target: T3, OR52K1 (Homo sapiens) (UniProt Q8NGK4)
T3 sequence (whole entry): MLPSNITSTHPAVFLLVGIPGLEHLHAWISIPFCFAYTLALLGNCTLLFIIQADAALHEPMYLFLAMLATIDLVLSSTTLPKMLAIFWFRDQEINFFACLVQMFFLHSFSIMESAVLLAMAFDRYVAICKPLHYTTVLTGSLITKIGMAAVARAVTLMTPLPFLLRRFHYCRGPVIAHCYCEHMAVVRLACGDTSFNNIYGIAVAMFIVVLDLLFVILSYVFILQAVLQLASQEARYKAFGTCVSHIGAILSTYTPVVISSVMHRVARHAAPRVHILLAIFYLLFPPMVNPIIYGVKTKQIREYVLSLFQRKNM
In short: as §1

OR52K2 (Homo sapiens) = target: T4, OR52K2 (Homo sapiens) (UniProt Q8NGK3)
T4 sequence (whole entry): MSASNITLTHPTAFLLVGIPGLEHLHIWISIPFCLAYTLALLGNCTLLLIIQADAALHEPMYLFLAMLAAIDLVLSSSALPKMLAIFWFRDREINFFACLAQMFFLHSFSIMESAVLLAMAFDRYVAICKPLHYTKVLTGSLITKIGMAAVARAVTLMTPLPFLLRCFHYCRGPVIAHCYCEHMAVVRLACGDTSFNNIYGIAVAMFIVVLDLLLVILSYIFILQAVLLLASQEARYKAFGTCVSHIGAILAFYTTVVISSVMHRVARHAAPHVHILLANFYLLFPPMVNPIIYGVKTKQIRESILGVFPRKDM
In short: as §1

OR52L1 (Homo sapiens) [1] = target: T5, OR52L1 (Homo sapiens) (UniProt Q8NGH7)
T5 sequence (whole entry): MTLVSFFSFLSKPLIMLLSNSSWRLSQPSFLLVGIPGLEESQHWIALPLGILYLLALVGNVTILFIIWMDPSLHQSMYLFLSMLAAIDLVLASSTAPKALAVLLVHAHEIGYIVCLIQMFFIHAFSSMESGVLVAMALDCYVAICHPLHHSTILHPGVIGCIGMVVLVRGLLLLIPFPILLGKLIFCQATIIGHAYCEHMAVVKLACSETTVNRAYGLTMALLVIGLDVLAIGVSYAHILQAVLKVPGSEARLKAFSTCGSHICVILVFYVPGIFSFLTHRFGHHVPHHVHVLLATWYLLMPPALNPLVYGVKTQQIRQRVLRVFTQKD
In short: as §1

OR52M1 (Homo sapiens) = target: T6, OR52M1 (Homo sapiens) (UniProt Q8NGK5)
T6 sequence (whole entry): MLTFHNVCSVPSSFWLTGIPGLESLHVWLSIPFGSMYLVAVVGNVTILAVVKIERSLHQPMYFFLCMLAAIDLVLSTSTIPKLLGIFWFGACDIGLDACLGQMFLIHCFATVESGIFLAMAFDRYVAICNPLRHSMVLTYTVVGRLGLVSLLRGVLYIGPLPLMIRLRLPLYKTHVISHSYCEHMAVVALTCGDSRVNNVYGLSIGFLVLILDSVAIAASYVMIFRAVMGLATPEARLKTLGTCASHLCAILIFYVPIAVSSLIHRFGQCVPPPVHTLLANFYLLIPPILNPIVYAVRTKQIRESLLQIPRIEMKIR
In short: as §1

OR52N1 (Homo sapiens) = target: T7, OR52N1 (Homo sapiens) (UniProt Q8NH53)
T7 sequence (whole entry): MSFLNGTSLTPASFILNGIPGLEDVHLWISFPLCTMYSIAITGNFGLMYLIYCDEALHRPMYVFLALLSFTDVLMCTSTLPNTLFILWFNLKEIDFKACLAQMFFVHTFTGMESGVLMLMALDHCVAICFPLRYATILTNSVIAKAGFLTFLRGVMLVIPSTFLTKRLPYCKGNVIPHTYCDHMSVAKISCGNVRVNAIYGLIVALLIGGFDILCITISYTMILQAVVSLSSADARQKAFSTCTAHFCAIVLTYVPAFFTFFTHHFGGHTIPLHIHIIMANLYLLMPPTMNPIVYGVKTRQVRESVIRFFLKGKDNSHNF
In short: as §1

OR52N2 (Homo sapiens) = target: T8, OR52N2 (Homo sapiens) (UniProt Q8NGI0)
T8 sequence (whole entry): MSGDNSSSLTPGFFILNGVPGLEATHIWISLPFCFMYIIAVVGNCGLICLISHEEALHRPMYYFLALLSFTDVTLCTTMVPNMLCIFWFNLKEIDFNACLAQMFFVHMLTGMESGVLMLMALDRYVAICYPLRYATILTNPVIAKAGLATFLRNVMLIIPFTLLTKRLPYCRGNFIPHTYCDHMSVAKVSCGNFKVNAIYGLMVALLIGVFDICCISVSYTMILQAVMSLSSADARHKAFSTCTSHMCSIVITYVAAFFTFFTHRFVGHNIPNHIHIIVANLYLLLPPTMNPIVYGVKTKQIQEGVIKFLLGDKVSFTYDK
In short: as §1

OR52N4 (Homo sapiens) = target: T9, OR52N4 (Homo sapiens) (UniProt Q8NGI2)
T9 sequence (whole entry): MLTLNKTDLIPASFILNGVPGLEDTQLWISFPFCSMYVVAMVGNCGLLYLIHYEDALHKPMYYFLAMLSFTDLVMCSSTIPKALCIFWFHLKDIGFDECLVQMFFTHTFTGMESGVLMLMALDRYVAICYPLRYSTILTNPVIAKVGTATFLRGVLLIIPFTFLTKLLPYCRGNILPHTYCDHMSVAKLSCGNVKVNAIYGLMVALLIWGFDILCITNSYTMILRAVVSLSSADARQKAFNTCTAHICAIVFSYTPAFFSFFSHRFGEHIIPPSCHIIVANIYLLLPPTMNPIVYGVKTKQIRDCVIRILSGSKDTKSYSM
In short: as §1

OR52N5 (Homo sapiens) = target: T10, OR52N5 (Homo sapiens) (UniProt Q8NH56)
T10 sequence (whole entry): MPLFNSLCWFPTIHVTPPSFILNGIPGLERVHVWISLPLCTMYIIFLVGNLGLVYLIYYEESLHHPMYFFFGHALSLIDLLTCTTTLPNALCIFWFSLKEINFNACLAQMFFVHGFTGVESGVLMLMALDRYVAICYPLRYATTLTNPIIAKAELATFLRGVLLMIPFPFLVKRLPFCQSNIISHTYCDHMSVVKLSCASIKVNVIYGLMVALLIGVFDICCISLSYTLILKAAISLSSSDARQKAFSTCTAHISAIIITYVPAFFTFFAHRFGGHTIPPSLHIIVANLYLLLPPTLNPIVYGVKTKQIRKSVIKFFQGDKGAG
In short: as §1

OR52R1 (Homo sapiens) = target: T11, OR52R1 (Homo sapiens) (UniProt Q8NGF1)
T11 sequence (whole entry): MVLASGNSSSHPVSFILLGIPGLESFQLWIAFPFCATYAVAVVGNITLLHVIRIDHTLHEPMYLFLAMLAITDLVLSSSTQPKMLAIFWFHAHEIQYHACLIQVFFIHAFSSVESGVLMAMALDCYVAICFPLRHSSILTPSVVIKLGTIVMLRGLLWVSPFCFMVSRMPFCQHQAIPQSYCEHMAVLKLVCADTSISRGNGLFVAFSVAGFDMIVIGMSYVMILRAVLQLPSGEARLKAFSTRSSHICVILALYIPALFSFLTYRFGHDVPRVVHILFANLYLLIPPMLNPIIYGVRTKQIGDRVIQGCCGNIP
In short: as §1

OR52W1 (Homo sapiens) = target: T12, OR52W1 (Homo sapiens) (UniProt Q6IF63)
T12 sequence (whole entry): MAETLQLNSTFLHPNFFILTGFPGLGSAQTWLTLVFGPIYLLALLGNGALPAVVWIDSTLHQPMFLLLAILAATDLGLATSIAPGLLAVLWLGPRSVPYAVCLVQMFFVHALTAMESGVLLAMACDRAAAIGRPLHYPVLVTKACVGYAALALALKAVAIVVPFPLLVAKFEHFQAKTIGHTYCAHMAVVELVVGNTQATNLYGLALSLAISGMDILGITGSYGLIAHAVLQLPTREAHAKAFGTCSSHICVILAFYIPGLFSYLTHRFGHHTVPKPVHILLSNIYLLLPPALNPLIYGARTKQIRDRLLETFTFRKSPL
In short: as §1

OR52Z1P (Homo sapiens) = OR52Z1P (Homo sapiens) (UniProt P0C646)
OR52Z1P (Homo sapiens), sequence (P0C646 whole entry): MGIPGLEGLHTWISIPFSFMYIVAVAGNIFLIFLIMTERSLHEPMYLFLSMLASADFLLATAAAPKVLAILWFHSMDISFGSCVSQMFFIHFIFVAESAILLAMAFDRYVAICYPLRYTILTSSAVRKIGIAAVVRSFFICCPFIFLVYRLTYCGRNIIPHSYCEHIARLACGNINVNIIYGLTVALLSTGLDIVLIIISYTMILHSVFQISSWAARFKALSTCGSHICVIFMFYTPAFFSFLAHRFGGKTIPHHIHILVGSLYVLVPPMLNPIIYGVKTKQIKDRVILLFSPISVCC
In short: as §1

OR56A1 (Homo sapiens) = target: T13, OR56A1 (Homo sapiens) (UniProt Q8NGH5)
T13 sequence (whole entry): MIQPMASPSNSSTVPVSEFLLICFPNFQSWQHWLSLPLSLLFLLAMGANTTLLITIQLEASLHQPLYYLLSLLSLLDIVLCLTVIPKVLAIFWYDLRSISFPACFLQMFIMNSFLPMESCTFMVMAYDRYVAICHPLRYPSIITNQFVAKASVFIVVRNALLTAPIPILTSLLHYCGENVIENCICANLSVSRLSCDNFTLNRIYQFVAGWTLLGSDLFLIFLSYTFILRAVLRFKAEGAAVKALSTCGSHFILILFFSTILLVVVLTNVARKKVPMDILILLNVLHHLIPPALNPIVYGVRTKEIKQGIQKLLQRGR
In short: as §1

OR56A3 (Homo sapiens) = target: T14, OR56A3 (Homo sapiens) (UniProt Q8NH54)
T14 sequence (whole entry): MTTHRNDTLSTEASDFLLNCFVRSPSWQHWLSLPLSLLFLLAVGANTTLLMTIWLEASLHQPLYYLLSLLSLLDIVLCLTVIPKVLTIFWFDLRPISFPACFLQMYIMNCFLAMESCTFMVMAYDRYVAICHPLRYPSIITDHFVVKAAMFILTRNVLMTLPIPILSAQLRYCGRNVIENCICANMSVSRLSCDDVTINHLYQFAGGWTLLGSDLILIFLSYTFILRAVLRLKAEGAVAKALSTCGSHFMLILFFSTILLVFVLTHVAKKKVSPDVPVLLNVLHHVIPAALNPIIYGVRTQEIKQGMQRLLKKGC
In short: as §1

OR56A4 (Homo sapiens) = target: T15, OR56A4 (Homo sapiens) (UniProt Q8NGH8)
T15 sequence (whole entry): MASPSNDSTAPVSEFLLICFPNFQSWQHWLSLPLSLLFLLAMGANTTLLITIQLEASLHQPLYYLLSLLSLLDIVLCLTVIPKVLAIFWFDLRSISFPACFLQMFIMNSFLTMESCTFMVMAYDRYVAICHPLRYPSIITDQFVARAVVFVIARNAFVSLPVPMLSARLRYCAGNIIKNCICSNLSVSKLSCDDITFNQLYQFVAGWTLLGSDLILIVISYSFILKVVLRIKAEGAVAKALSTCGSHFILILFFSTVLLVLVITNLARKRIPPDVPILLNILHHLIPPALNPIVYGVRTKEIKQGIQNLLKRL
In short: as §1

OR56A5 (Homo sapiens) = target: T16, OR56A5 (Homo sapiens) (UniProt P0C7T3)
T16 sequence (whole entry): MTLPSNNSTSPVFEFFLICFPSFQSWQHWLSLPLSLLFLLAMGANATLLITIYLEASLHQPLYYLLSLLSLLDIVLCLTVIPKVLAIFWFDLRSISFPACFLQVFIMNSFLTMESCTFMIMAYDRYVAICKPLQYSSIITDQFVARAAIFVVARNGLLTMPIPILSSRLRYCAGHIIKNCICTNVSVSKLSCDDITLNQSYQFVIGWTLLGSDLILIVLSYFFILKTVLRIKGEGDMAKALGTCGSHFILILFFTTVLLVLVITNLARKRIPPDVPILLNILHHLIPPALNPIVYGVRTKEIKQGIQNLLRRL
In short: as §1

OR56B1 (Homo sapiens) = target: T17, OR56B1 (Homo sapiens) (UniProt Q8NGI3)
T17 sequence (whole entry): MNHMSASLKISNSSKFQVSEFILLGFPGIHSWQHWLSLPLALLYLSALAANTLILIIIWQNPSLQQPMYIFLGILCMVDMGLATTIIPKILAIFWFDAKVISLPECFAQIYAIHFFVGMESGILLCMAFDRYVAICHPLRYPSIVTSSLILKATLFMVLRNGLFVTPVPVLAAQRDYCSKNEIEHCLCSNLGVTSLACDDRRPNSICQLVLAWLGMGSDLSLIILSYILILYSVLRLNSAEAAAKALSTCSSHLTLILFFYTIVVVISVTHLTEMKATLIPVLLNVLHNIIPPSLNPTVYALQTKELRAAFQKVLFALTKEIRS
In short: as §1

OR52L1 (Homo sapiens) [2] = target: T18, OR52L1 (Homo sapiens) (UniProt Q8NGH7); remark: listed apart in the source
T18 sequence (whole entry): T5 sequence (whole entry) with C140R, C161R, K183T, W297R
In short: as §1

Measured: odorant receptor agonist call

CC(=O)c1c(C)c([N+](=O)[O-])c(C(C)(C)C)c([N+](=O)[O-])c1C
not listed: OR52L1 (Homo sapiens) [2]
inactive: all other assays above

CC1=C(O)C(=O)C(C)O1 (stereo unspecified)
not listed: OR52L1 (Homo sapiens) [1] | OR52Z1P (Homo sapiens) | OR56A4 (Homo sapiens)
inactive: all other assays above
